The subject of assay [1] is Mus musculus. Kind of assay: Protective effect against adenine-induced chronic renal failure in Kunming mouse assessed as nephridial IL-6 levels at 200 mg/kg, ig qd administered for 4 successive weeks with haikunshenxi capsule (reference value: 20.85 +/- 0.11 pg/ml). The class given is functional.
For assay [2], the system named is Mus musculus. The assay can be described thus: Protective effect against adenine-induced chronic renal failure in ig dosed Kunming mouse assessed as increase in nephridial GSH levels administered as qd for 4 successive weeks by colorimetric method. Format: functional, organism-based. In a few lines:
(§1)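 Male Kunming mice (20 ± 5 g) given dietary adenine to induce CRF, then dosed orally at 100 or 200 mg kg–1, with or without Haikunshenxi capsule; n = 10 per group. Kidney homogenate assayed for SOD and CAT (U mg–1 protein), GSH-Px (U L–1), GSH (mg g–1 protein) and MDA (nmol mL–1).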

In assay [3] the test system is Mus musculus. The assay can be described thus: Protective effect against adenine-induced chronic renal failure in Kunming mouse assessed as kidney index at 100 mg/kg, ig qd administered for 4 successive weeks measured 24 hrs post last dose (reference value: 1.94 +/- 0.03 mg/g). Format: functional. In a few lines: (§2)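 Male Kunming mice (20 ± 5 g) were housed on a 12 h light/dark cycle at 18–20 °C. Chronic renal failure was induced by long-term dietary adenine. The melanin was given orally at 100 or 200 mg kg–1, alone or with Haikunshenxi capsule as positive drug, with ten mice per group. Weight growth rate (%) and kidney index (mg g–1) were recorded.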

Assay [4] relates to Mus musculus. The assay can be described thus: Protective effect against adenine-induced chronic renal failure in Kunming mouse assessed as nephridial iNOS levels at 100 mg/kg, ig qd administered for 4 successive weeks with haikunshenxi capsule (reference value: 1.98 +/- 0.12 U/mg). The class given is functional.
The subject of assay [5] is Mus musculus. The assay can be described thus: Protective effect against adenine-induced chronic renal failure in ig dosed Kunming mouse assessed as decrease in serum creatinine levels administered as qd for 4 successive weeks with haikunshenxi capsule by picric acid colorimetric method. The class given is functional, organism-based. A digest of the protocol:
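Adenine-fed CRF model in male Kunming mice (20 ± 5 g) housed at 18–20 °C on a 12 h light/dark cycle. Oral dosing at 100 or 200 mg kg–1, with or without Haikunshenxi capsule; ten mice per group. Serum creatinine, BUN, total protein and albumin measured, each group compared with the model group.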

In assay [6] the test system is Mus musculus. Kind of assay: Protective effect against adenine-induced chronic renal failure in Kunming mouse assessed as nephridial CAT levels at 100 mg/kg, ig qd administered for 4 successive weeks with haikunshenxi capsule by visible spectrometry method (reference value: 44.13 +/- 1.25 U/mg). Format: functional.
The test system of assay [7] is Mus musculus. The assay can be described thus: Protective effect against adenine-induced chronic renal failure in ig dosed Kunming mouse assessed as increase in nephridial CAT levels administered as qd for 4 successive weeks with haikunshenxi capsule by visible spectrometry method. Format: functional, organism-based. In a few lines: as §1
For assay [8], the system named is Mus musculus. Kind of assay: Protective effect against adenine-induced chronic renal failure in Kunming mouse assessed as weight growth rate at 100 mg/kg, ig qd administered for 4 successive weeks measured 24 hrs post last dose (reference value: 32.42 +/- 1.43%). The class given is functional. A digest of the protocol: as §2
Assay [9] relates to Mus musculus. The assay can be described thus: Protective effect against adenine-induced chronic renal failure in Kunming mouse assessed as nephridial IL-6 levels at 100 mg/kg, ig qd administered for 4 successive weeks with haikunshenxi capsule (reference value: 20.85 +/- 0.11 pg/ml). The class given is functional.
Assay [10] concerns Mus musculus. Kind of assay: Protective effect against adenine-induced chronic renal failure in Kunming mouse assessed as nephridial TNF-alpha levels at 200 mg/kg, ig qd administered for 4 successive weeks with haikunshenxi capsule (reference value: 250.15 +/- 8.10 pg/ml). The class given is functional.
Assay [11] has as its system Mus musculus. The assay can be described thus: Protective effect against adenine-induced chronic renal failure in Kunming mouse assessed as nephridial CAT levels at 200 mg/kg, ig qd administered for 4 successive weeks by visible spectrometry method (reference value: 44.13 +/- 1.25 U/mg). The class given is functional.
The test system of assay [12] is Mus musculus. Kind of assay: Protective effect against adenine-induced chronic renal failure in ig dosed Kunming mouse assessed as increase in nephridial CAT levels administered as qd for 4 successive weeks by visible spectrometry method. The class given is functional, organism-based. In a few lines:
as §1

In assay [13] the test system is Mus musculus. Kind of assay: Protective effect against adenine-induced chronic renal failure in Kunming mouse assessed as nephridial TNF-alpha levels at 100 mg/kg, ig qd administered for 4 successive weeks with haikunshenxi capsule (reference value: 250.15 +/- 8.10 pg/ml). The class given is functional.
Assay [14] has as its system Mus musculus. The assay can be described thus: Protective effect against adenine-induced chronic renal failure in ig dosed Kunming mouse assessed as decrease in nephridial IL-1beta levels administered as qd for 4 successive weeks. The class given is functional, organism-based. A digest of the protocol: (§3)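 CRF model made by chronic dietary adenine in male Kunming mice (20 ± 5 g); oral dosing at 100 or 200 mg kg–1, alone or with Haikunshenxi capsule; ten mice per group. Kidney tissue TNF-α, IL-1β and IL-6 measured as pg per mg protein, and iNOS activity as U mg–1 protein.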

Assay [15] concerns Mus musculus. Kind of assay: Protective effect against adenine-induced chronic renal failure in ig dosed Kunming mouse assessed as decrease in nephridial MDA levels administered as qd for 4 successive weeks with haikunshenxi capsule by thiobarbituric acid method. The class given is functional, organism-based. In a few lines: as §1
In assay [16] the test system is Mus musculus. The assay can be described thus: Protective effect against adenine-induced chronic renal failure in Kunming mouse assessed as nephridial GSH levels at 200 mg/kg, ig qd administered for 4 successive weeks by colorimetric method (reference value: 3.05 +/- 0.11 mg/g). The class given is functional.
Assay [17] has as its system Mus musculus. The assay can be described thus: Protective effect against adenine-induced chronic renal failure in Kunming mouse assessed as reduction in number of adenine crystals in kidney at 200 mg/kg, ig qd administered for 4 successive weeks by haematoxylin and eosin dye-based optical microscopic method. The class given is functional, organism-based. A digest of the protocol:
(§4)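 Kidneys were taken from male Kunming mice given an adenine diet plus oral melanin (100 or 200 mg kg–1), with or without Haikunshenxi capsule, ten per group. Histological sections were examined at 400× for glomeruli, tubules, adenine crystals, tubular atrophy and interstitial fibrosis.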

Assay [18] deals with Mus musculus. Kind of assay: Protective effect against adenine-induced chronic renal failure in Kunming mouse assessed as nephridial SOD levels at 200 mg/kg, ig qd administered for 4 successive weeks by hydroxylamine method (reference value: 30.45 +/- 1.12 U/mg). Format: functional.
In assay [19] the test system is Mus musculus. The assay can be described thus: Protective effect against adenine-induced chronic renal failure in ig dosed Kunming mouse assessed as decrease in nephridial iNOS levels administered as qd for 4 successive weeks with haikunshenxi capsule. Format: functional, organism-based. A digest of the protocol: as §3
Assay [20] concerns Mus musculus. The assay can be described thus: Protective effect against adenine-induced chronic renal failure in Kunming mouse assessed as reduction in number of adenine crystals at 200 mg/kg, ig qd administered for 4 successive weeks with haikunshenxi capsule by haematoxylin and eosin dye-based optical microscopic method. Format: functional, organism-based. A digest of the protocol: as §4

Assay [21] concerns Mus musculus. The assay can be described thus: Protective effect against adenine-induced chronic renal failure in ig dosed Kunming mouse assessed as increase in nephridial GSH-PX levels administered as qd for 4 successive weeks with haikunshenxi capsule by colorimetric method. Format: functional, organism-based. In a few lines:
as §1

The subject of assay [22] is Mus musculus. Kind of assay: Protective effect against adenine-induced chronic renal failure in Kunming mouse assessed as nephridial TNF-alpha levels at 100 mg/kg, ig qd administered for 4 successive weeks (reference value: 250.15 +/- 8.10 pg/ml). The class given is functional.
The subject of assay [23] is Mus musculus. Kind of assay: Protective effect against adenine-induced chronic renal failure in Kunming mouse assessed as nephridial SOD levels at 100 mg/kg, ig qd administered for 4 successive weeks with haikunshenxi capsule by hydroxylamine method (reference value: 30.45 +/- 1.12 U/mg). Format: functional.
Assay [24] relates to Mus musculus. Kind of assay: Protective effect against adenine-induced chronic renal failure in ig dosed Kunming mouse assessed as decrease in nephridial TNF-alpha levels administered as qd for 4 successive weeks. Format: functional, organism-based. In a few lines:
as §3

Activity calls are given as the source filed them. No cut-off for these calls is given here.

Regarding `Cc1c(=O)c(=O)c2c3c[nH]c4c(C)c(=O)c(=O)c(c5c[nH]c1c52)c43`, the Activity is 10.74 pg/mL with Mus musculus [1]; “Dose-dependent effect” in the assay on Mus musculus [2]; 1.72 mg/g in the assay with Mus musculus [3]; 0.79 U/mg in the assay with Mus musculus [4]; “Dose-dependent effect” in the assay on Mus musculus [5]; 74.25 U/mg with Mus musculus [6]. Also, the Activity result in the assay on Mus musculus [7] was “Dose-dependent effect”; with Mus musculus [8], 50.12%; in the assay with Mus musculus [9], 12.07 pg/mL; with Mus musculus [10], 84.35 pg/mL; in the assay on Mus musculus [11], 64.45 U/mg; in the assay with Mus musculus [12] it was “Dose-dependent effect”. For the same compound, the Activity with Mus musculus [13] was 98.13 pg/mL; in the assay with Mus musculus [14], “Dose-dependent effect”; with Mus musculus [15] it was “Dose-dependent effect”; with Mus musculus [16], 4.84 mg/g; with Mus musculus [18], 38.25 U/mg; in the assay on Mus musculus [19], “Dose-dependent effect”. For the same compound, the Activity result in the assay with Mus musculus [21] is “Dose-dependent effect”; with Mus musculus [22] it was 218.12 pg/mL; in the assay on Mus musculus [23] it was 46.52 U/mg; with Mus musculus [24] it was “Dose-dependent effect”. For the same compound, the result in the assay with Mus musculus [17] and in the assay with Mus musculus [20] was Active.
